Test results from ChEMBL document CHEMBL1158577, “Role of hydrophobic substituents on the terminal nitrogen of histamine in receptor binding and agonist activity: development of an orally active histamine type 3 receptor agonist and evaluation of its antistress activity in mice” (J Med Chem, 2010).
Each block holds one compound with its values, some of them ahead of it.

Legend:
Mus musculus [1] = assay: Antistress activity against isolation-induced aggressive behavior in ICR mouse assessed as duration of attacks to intruder mouse at 7.5 mg/kg, po measured for 10 mins by resident-intruder test (RVb = 54.5 +/- 6.7 sec); assay type: functional
Mus musculus [2] = assay: Antistress activity against isolation-induced aggressive behavior in ICR mouse assessed as duration of attacks to intruder mouse at 30 mg/kg, po measured for 10 mins by resident-intruder test (RVb = 54.5 +/- 6.7 sec); assay type: functional
Histamine H3 receptor [3] = target: T1, Histamine H3 receptor (Homo sapiens, UniProt Q9Y5N1); assay: Displacement of [3H[N-alpha-methylhistamine form human recombinant histamine H3 receptor expressed in CHO cells after 1 hr by liquid scintillation counting; assay type: cell-based
T1 sequence (Q9Y5N1 whole entry): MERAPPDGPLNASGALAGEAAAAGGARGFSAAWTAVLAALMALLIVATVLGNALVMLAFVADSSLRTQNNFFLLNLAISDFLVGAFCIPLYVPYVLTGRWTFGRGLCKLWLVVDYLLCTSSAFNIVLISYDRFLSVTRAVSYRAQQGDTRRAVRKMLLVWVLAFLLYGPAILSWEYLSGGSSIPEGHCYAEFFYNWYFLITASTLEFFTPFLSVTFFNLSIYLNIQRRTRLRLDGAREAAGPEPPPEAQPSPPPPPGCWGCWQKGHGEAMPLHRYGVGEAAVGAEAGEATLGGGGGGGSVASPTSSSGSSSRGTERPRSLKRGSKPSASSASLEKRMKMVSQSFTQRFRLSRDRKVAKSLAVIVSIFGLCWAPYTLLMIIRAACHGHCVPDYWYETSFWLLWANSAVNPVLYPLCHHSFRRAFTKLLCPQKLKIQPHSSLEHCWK
Method in brief: (§1)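 Used CHO cells stably expressing the human H3R for both affinity (pKi) and functional agonist measurements. Each value is the mean ± SEM of n = 3.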

Histamine H3 receptor [4] = target: T1, Histamine H3 receptor; assay: Agonist activity at human recombinant histamine H3 receptor expressed in CHO cells assessed as [35S]GTPgammaS binding after 1 hr by liquid scintillation counting; assay type: functional, cell-based; details: read-out: EC50; method in brief: as §1
Histamine H3 receptor [5] = target: T1, Histamine H3 receptor; assay: Agonist activity at human recombinant histamine H3 receptor expressed in CHO cells assessed as [35S]GTPgammaS binding at 10 nM after 1 hr by liquid scintillation counting relative to (R)-alpha-methylhistamine; assay type: functional, cell-based
Method in brief: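 CHO cells stably expressing human H3R. Agonist response is given as a percent of the response to the reference H3R agonist. Results are mean ± SEM, n = 3.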

Mus musculus [6] = assay: In-vivo agonist activity at histamine H3 receptor in ddY mouse assessed as N-tele-methylhistamine level per gram of brain at 1 mg/kg, po by gas chromatography (RVb = 315 +/- 20 ng); assay type: functional, organism-based; set-up: dose 1 mg/kg
Mus musculus [7] = assay: In-vivo agonist activity at histamine H3 receptor in ddY mouse assessed as N-tele-methylhistamine level per gram of brain at 5 mg/kg, po by gas chromatography (RVb = 315 +/- 20 ng); assay type: functional, organism-based; set-up: dose 5 mg/kg
Mus musculus [8] = assay: In-vivo agonist activity at histamine H3 receptor in ddY mouse assessed as N-tele-methylhistamine level per gram of brain at 30 mg/kg, po by gas chromatography (RVb = 315 +/- 20 ng); assay type: functional, organism-based; set-up: dose 30 mg/kg
Mus musculus [9] = assay: Antistress activity against isolation-induced aggressive behavior in ICR mouse assessed as duration of attacks to intruder mouse at 3 mg/kg, po measured for 10 mins by resident-intruder test (RVb = 54.5 +/- 6.7 sec); assay type: functional
[10] = Metabolic stability in rat liver S9 fraction assessed as […] after 60 mins by HPLC analysis; assay type: ADME, subcellular; details: s9, 1 h
Method in brief: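 Rat S9 metabolic activity was expressed as pmol/min/mg protein, reported as mean ± SEM with n = 3.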

[11] = Total clearance in Wistar rat at 2 mg/kg, iv after 6 hrs by LC-MS/MS analysis; assay type: ADME, organism-based; set-up: dose 2 mg/kg, route intravenous; details: in vivo
Method in brief: (§2)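 Rats received 2 mg/kg iv, with n = 2. Total clearance (L/h/kg), steady-state volume of distribution (L/kg) and half-life (h) were derived.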

[12] = Volume of distribution at steady state in Wistar rat at 2 mg/kg, iv after 6 hrs by LC-MS/MS analysis; assay type: ADME, organism-based; set-up: dose 2 mg/kg, route intravenous; details: in vivo, read-out: Vdss; method in brief: as §2
[13] = Half life in Wistar rat at 2 mg/kg, iv after 6 hrs by LC-MS/MS analysis; assay type: ADME, organism-based; set-up: dose 2 mg/kg, route intravenous; details: in vivo; method in brief: as §2
[14] = Oral bioavailability in Wistar rat at 5 mg/kg after 24 hrs by LC-MS/MS analysis; assay type: ADME, organism-based; details: in vivo
Method in brief: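 In rat, an oral dose of 5 mg/kg (n = 2) was used to determine AUC0-inf and bioavailability (%).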

[15] = Ratio of drug level in brain to plasma in Wistar rat at 5 mg/kg, po after 1 hr; assay type: ADME, organism-based; set-up: dose 5 mg/kg, route oral; details: brain and plasma, read-out: BPR
Method in brief: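 Brain/plasma concentration ratio was determined in rats 1 h after administration, with n = 2.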

Histamine H1 receptor = Histamine H1 receptor (Homo sapiens, UniProt P35367); assay: Inhibition of histamine H1 receptor
Histamine H1 receptor, sequence (P35367 whole entry): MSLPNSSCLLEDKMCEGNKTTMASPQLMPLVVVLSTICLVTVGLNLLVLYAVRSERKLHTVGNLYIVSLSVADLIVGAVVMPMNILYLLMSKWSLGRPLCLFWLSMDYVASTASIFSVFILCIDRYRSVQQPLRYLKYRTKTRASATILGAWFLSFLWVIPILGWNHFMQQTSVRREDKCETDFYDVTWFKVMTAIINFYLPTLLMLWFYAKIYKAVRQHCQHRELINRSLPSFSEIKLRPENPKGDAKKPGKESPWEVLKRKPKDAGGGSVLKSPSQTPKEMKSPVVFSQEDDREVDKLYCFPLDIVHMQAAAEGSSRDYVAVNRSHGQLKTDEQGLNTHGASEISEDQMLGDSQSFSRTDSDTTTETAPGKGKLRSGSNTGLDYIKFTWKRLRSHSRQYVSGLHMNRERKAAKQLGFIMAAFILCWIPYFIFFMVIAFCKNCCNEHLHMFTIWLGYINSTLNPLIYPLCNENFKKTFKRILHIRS

Histamine H2 receptor = Histamine H2 receptor (Homo sapiens, UniProt P25021); assay: Inhibition of histamine H2 receptor
Histamine H4 receptor = Histamine H4 receptor (Homo sapiens, UniProt Q9H3N8); assay: Inhibition of human recombinant histamine H4 receptor expressed in CHO cells; assay type: cell-based
[16] = Inhibition of alpha1 adrenergic receptor
[17] = target: Beta-1 adrenergic receptor (Homo sapiens, UniProt P08588); assay: Inhibition of beta-1 adrenergic receptor
[18] = target: Beta-2 adrenergic receptor (Homo sapiens, UniProt P07550); assay: Inhibition of beta2 adrenergic receptor
Beta-2 adrenergic receptor, sequence (P07550 whole entry): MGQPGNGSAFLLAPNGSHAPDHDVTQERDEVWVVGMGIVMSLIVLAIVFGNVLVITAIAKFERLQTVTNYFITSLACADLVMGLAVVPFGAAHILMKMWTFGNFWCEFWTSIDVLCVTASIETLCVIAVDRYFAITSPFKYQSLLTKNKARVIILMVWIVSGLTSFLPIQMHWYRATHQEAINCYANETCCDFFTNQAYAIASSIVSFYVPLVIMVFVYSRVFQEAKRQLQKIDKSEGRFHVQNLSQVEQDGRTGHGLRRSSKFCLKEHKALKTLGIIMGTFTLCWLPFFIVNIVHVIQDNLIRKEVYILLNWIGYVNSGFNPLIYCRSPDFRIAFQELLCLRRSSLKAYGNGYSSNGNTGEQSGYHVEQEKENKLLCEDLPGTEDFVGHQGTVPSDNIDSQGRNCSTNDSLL

[19] = target: T2, Muscarinic acetylcholine receptor M1 (Homo sapiens, UniProt P11229); assay: Inhibition of muscarinic M1 receptor
T2 sequence (P11229 whole entry): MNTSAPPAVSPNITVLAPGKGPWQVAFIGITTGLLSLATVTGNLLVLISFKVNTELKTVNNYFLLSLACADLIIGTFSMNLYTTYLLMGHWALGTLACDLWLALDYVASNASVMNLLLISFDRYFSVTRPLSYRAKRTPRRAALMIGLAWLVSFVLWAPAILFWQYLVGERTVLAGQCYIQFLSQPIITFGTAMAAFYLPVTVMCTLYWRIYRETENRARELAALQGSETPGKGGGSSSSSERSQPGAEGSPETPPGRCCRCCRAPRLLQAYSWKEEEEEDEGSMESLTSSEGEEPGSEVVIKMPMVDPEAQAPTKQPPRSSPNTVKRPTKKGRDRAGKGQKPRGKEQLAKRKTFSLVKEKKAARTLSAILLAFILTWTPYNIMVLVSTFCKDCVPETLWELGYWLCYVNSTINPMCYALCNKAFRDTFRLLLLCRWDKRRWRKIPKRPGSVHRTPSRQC

[20] = target: Muscarinic acetylcholine receptor M3 (Homo sapiens, UniProt P20309); assay: Inhibition of muscarinic M3 receptor
Muscarinic acetylcholine receptor M3, sequence (P20309 whole entry): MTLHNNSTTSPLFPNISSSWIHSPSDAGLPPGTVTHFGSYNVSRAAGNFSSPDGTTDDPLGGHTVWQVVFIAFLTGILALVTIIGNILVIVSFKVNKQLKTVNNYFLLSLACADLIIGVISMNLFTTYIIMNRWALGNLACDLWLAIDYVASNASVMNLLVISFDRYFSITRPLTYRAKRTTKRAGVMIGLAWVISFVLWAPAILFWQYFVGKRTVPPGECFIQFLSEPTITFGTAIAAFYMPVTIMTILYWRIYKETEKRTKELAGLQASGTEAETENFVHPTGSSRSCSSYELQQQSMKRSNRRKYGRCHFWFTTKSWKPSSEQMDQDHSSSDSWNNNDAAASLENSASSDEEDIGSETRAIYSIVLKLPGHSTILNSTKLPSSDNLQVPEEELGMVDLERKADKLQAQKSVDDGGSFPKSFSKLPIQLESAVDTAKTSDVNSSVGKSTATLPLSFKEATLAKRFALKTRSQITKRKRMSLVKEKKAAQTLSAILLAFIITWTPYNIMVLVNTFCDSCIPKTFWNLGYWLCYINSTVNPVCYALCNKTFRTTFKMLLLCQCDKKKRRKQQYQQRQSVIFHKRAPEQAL

[21] = target: T3, 5-hydroxytryptamine receptor 1A (Homo sapiens, UniProt P08908); assay: Inhibition of 5HT1A receptor
T3 sequence (P08908 whole entry): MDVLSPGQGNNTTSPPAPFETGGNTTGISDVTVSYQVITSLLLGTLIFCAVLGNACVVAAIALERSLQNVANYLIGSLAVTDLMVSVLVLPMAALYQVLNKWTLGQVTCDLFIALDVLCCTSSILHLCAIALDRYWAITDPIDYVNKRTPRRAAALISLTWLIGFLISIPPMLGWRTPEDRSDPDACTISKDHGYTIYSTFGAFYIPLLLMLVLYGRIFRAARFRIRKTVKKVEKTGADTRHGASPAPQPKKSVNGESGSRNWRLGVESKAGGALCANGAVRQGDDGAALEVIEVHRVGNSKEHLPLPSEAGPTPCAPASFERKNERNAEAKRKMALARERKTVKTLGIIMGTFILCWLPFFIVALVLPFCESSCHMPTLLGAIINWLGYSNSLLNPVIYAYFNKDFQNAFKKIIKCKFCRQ

[22] = target: 5-hydroxytryptamine receptor 2A (Homo sapiens, UniProt P28223); assay: Inhibition of 5HT2A receptor
5-hydroxytryptamine receptor 2A, sequence (P28223 whole entry): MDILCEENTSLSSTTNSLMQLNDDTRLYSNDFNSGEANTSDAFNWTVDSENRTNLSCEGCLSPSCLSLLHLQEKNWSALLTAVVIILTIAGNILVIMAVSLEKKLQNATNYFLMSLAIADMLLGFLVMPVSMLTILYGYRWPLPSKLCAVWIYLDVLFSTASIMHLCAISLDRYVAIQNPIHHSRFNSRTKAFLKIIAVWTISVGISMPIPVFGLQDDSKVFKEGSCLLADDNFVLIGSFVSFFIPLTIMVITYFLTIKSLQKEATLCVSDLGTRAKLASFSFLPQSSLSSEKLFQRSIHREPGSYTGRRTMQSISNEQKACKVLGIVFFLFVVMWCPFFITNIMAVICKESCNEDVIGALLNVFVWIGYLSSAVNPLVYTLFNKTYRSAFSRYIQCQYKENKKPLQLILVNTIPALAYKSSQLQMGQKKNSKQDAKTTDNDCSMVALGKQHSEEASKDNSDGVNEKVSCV

[23] = target: T4, 5-hydroxytryptamine receptor 3A (Homo sapiens, UniProt P46098); assay: Inhibition of 5HT3 receptor
T4 sequence (P46098 whole entry): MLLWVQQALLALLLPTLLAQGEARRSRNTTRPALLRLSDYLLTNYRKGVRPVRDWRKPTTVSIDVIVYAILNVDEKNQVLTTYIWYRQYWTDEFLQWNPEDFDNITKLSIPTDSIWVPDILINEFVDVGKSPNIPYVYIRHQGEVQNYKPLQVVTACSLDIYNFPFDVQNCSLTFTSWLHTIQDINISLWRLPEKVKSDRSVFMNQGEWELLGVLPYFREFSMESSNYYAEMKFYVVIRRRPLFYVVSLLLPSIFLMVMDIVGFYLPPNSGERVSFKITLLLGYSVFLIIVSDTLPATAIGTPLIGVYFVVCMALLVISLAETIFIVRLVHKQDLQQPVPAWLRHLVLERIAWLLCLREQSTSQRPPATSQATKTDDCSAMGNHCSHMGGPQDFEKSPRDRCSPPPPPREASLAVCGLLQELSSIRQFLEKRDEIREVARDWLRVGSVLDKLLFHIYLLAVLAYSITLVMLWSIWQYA

D(1A) dopamine receptor = D(1A) dopamine receptor (Homo sapiens, UniProt P21728); assay: Inhibition of dopamine D1 receptor
D(1A) dopamine receptor, sequence (P21728 whole entry): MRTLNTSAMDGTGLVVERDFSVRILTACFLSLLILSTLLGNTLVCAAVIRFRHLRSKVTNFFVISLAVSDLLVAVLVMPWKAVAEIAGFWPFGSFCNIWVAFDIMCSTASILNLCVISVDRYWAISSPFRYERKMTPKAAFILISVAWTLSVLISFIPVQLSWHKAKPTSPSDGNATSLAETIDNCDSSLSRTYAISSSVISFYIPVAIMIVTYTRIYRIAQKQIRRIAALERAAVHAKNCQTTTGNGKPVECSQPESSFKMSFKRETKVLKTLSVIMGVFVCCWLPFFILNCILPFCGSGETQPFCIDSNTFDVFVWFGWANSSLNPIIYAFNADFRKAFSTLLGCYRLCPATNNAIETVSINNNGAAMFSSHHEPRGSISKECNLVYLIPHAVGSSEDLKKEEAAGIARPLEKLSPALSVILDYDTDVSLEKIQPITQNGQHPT

D(2) dopamine receptor = D(2) dopamine receptor (Homo sapiens, UniProt P14416); assay: Inhibition of dopamine D2 receptor
D(2) dopamine receptor, sequence (P14416 whole entry): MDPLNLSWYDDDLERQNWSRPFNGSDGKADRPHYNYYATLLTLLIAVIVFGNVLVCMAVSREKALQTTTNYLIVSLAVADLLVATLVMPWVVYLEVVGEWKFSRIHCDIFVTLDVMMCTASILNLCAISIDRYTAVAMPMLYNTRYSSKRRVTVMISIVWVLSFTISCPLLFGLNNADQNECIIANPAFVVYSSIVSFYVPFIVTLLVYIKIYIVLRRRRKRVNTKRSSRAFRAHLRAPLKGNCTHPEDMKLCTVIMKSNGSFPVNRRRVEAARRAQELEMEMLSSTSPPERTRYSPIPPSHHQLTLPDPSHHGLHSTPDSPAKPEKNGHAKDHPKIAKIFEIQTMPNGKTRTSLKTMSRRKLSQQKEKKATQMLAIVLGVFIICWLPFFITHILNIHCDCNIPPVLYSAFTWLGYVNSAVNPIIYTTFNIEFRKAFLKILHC

D(3) dopamine receptor = D(3) dopamine receptor (Homo sapiens, UniProt P35462); assay: Inhibition of dopamine D3 receptor
Cytochrome P450 1A2 = target: T5, Cytochrome P450 1A2 (Homo sapiens, UniProt P05177); assay: Inhibition of human CYP1A2 expressed in insect cell microsome after 15 mins by fluorescence assay; assay type: ADME, microsomes
T5 sequence (P05177 whole entry): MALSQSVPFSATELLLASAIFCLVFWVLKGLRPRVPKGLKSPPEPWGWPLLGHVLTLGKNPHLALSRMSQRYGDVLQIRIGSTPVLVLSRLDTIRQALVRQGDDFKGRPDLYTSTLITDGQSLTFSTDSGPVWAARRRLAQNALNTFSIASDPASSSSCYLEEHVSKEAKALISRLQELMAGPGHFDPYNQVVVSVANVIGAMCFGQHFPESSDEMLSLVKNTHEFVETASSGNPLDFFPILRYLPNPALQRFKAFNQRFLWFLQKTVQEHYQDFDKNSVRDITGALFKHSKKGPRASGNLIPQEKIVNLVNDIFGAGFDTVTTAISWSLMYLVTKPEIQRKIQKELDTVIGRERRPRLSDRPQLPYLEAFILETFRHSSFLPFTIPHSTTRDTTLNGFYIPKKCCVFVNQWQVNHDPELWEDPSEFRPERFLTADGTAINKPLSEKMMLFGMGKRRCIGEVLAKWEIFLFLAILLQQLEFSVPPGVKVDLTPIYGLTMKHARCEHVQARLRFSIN

Cytochrome P450 2C19 = Cytochrome P450 2C19 (Homo sapiens, UniProt P33261); assay: Inhibition of human CYP2C19 expressed in insect cell microsome after 30 mins by fluorescence assay; assay type: ADME, microsomes
Cytochrome P450 2C19, sequence (P33261 whole entry): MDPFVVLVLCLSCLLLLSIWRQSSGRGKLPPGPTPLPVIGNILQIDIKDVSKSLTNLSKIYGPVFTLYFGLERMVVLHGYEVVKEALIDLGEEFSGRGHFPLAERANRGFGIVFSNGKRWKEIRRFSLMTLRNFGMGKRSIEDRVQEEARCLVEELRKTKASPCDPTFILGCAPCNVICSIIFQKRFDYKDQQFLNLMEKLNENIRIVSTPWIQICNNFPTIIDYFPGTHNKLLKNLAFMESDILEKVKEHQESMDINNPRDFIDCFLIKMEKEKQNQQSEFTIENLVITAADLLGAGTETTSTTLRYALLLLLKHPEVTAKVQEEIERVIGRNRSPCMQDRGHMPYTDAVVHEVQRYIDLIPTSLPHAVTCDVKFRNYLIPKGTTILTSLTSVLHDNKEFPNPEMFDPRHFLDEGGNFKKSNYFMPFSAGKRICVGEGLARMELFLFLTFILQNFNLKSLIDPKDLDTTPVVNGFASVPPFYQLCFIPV

Cytochrome P450 2D6 = Cytochrome P450 2D6 (Homo sapiens, UniProt P10635); assay: Inhibition of human CYP2D6 expressed in insect cell microsome after 30 mins by fluorescence assay; assay type: ADME, microsomes
Cytochrome P450 2D6, sequence (P10635 whole entry): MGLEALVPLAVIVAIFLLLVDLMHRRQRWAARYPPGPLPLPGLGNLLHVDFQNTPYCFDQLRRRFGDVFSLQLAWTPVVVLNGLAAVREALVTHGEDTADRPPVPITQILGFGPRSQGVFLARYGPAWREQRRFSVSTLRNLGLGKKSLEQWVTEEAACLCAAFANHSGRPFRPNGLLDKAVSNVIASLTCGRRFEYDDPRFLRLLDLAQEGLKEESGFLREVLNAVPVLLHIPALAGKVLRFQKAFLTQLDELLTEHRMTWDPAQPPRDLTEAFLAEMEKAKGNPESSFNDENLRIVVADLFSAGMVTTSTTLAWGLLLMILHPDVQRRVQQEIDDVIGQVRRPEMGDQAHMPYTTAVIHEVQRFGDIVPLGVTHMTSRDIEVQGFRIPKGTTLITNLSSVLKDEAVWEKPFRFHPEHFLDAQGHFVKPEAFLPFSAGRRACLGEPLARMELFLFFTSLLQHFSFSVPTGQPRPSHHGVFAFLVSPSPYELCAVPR

Cytochrome P450 3A4 = Cytochrome P450 3A4 (Homo sapiens, UniProt P08684); assay: Inhibition of human CYP3A4 expressed in insect cell microsome after 30 mins by fluorescence assay; assay type: ADME, microsomes
Cytochrome P450 3A4, sequence (P08684 whole entry): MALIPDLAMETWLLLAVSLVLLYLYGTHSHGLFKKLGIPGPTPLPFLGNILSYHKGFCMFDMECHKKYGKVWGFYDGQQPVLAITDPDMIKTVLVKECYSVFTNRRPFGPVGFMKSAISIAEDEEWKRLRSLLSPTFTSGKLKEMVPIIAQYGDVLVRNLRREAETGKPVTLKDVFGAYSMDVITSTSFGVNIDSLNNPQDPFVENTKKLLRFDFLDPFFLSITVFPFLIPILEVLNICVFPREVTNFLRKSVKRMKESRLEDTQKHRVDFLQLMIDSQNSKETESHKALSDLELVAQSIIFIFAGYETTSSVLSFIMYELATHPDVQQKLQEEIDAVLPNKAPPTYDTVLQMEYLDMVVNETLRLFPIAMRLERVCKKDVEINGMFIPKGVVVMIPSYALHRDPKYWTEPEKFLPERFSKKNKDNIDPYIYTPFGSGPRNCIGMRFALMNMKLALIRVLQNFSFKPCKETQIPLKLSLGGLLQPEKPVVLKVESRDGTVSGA

SMILES: COCCCC/C(=N\OCCN)c1ccc(C(F)(F)F)cc1 [FLUVOXAMINE]
- Time (Mus musculus [1]): 30.7 s
- Time (Mus musculus [2]): 19.9 s

- Ki (Histamine H3 receptor [3]): 0.89 nM
- EC50 (Histamine H3 receptor [4]): 1.6 nM
SMILES: CC(C)(C)c1ccc(NCCc2cnc[nH]2)cc1

- Activity (Histamine H3 receptor [5]): 49%
SMILES: Cc1ccc(NCCc2c[nH]cn2)cc1

- Activity (Histamine H3 receptor [5]): 59%
SMILES: Cc1ccc(NCCc2c[nH]cn2)cc1C

- Activity (Histamine H3 receptor [5]): 91%
SMILES: N=C(N)SCCc1c[nH]cn1
- Nτ-methylhistamine level (Mus musculus [6]): 239 ng/g
- Nτ-methylhistamine level (Mus musculus [7]): 133 ng/g
- Nτ-methylhistamine level (Mus musculus [8]): 98 ng/g

- Ki (Histamine H3 receptor [3]): 9.9 nM
- EC50 (Histamine H3 receptor [4]): 25 nM
SMILES: Cc1ccc(NCCc2cnc[nH]2)cc1C

- Ki (Histamine H3 receptor [3]): 0.17 nM
- EC50 (Histamine H3 receptor [4]): 0.75 nM
- Activity (Histamine H3 receptor [5]): 77%
- Stability [10]: 13 pmol/min
- clearance [11]: 46.7 mL/min/kg
- Vd [12]: 3.4 L/kg
- half-life [13]: 1 h
- bioavailability [14]: 53.5%
- Kp at 1 h [15]: 6
- Ki (Histamine H1 receptor): > 1000 nM
- Ki (Histamine H2 receptor): > 1000 nM
- Ki (Histamine H4 receptor): 1.1 nM
- Ki [16]: > 1000 nM
- Ki [17]: > 1000 nM
- Ki [18]: > 1000 nM
- Ki [19]: > 1000 nM
- Ki [20]: > 1000 nM
- Ki [21]: > 1000 nM
- Ki [22]: > 1000 nM
- Ki [23]: > 1000 nM
- Ki (D(1A) dopamine receptor): > 1000 nM
- Ki (D(2) dopamine receptor): > 1000 nM
- Ki (D(3) dopamine receptor): > 1000 nM
- IC50 (Cytochrome P450 1A2): 680 nM
- IC50 (Cytochrome P450 2C19): 8.5 nM
- IC50 (Cytochrome P450 2D6): 680 nM
- IC50 (Cytochrome P450 3A4): 470 nM
SMILES: CC(C)(C)c1ccc(SCCc2c[nH]cn2)cc1
- Nτ-methylhistamine level (Mus musculus [6]): 298 ng/g
- Nτ-methylhistamine level (Mus musculus [7]): 92 ng/g
- Nτ-methylhistamine level (Mus musculus [8]): 96 ng/g
- Time (Mus musculus [2]): 16.3 s
- Time (Mus musculus [9]): 42.9 s

SMILES: NCCc1c[nH]cn1 [HISTAMINE]
- Activity (Histamine H3 receptor [5]): 110%

- Ki (Histamine H3 receptor [3]): 2.2 nM
- EC50 (Histamine H3 receptor [4]): 4.6 nM
- Activity (Histamine H3 receptor [5]): 48%
SMILES: CC(C)(C)c1cccc(NCCc2c[nH]cn2)c1
